Test results reported in ChEMBL document CHEMBL2331322, “Synthesis and antimicrobial activity of some new benzo and naphthonitrile derivatives” (2013).
Values after ≈ are worked out from the molar mass of the structure shown.

What was measured:
Assay type in all cases: functional
Bacillus subtilis [1] = assay: Antimicrobial activity against Bacillus subtilis at 1 mg/mL after 24 hrs by agar disc diffusion method; conditions: read-out: DIZ
Method in brief: (§1)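 Sterile 5 mm filter paper disks were impregnated with test solution in DMF (1 mg/mL) and placed on agar plates seeded with the test organism, in triplicate. Bacteria were incubated at 37 °C for 24 h and fungi for […] (so in the source). The read-out was the average inhibition zone diameter around the disks, in mm.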

Botrytis fabae [2] = assay: Antimicrobial activity against Botrytis fabae after 48 hrs by microdilution susceptibility test
Method in brief: (§2)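 MIC was determined by broth microdilution, using Müller–Hinton broth for bacteria and Sabouraud liquid medium for fungi. Stocks were made in DMF and serially diluted twofold. Wells were inoculated at 10⁶ CFU/mL and plates incubated at 36 °C for 24–48 h, with controls included. Only compounds giving agar-diffusion zones >14 mm were tested.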

Fusarium oxysporum [3] = assay: Antimicrobial activity against Fusarium oxysporum after 48 hrs by microdilution susceptibility test; method in brief: as §2
Pseudomonas aeruginosa [4] = assay: Antimicrobial activity against Pseudomonas aeruginosa after 24 hrs by microdilution susceptibility test; method in brief: as §2
Escherichia coli [5] = assay: Antimicrobial activity against Escherichia coli after 24 hrs by microdilution susceptibility test; method in brief: as §2
Bacillus subtilis [6] = assay: Antimicrobial activity against Bacillus subtilis after 24 hrs by microdilution susceptibility test; method in brief: as §2
Bacillus thuringiensis [7] = assay: Antimicrobial activity against Bacillus thuringiensis after 24 hrs by microdilution susceptibility test; method in brief: as §2
Botrytis fabae [8] = assay: Antimicrobial activity against Botrytis fabae at 1 mg/mL […] by agar disc diffusion method; conditions: read-out: DIZ
Fusarium oxysporum [9] = assay: Antimicrobial activity against Fusarium oxysporum at 1 mg/mL after 48 hrs by agar disc diffusion method; conditions: read-out: DIZ; method in brief: as §1
Pseudomonas aeruginosa [10] = assay: Antimicrobial activity against Pseudomonas aeruginosa at 1 mg/mL after 24 hrs by agar disc diffusion method; conditions: read-out: DIZ; method in brief: as §1
Escherichia coli [11] = assay: Antimicrobial activity against Escherichia coli at 1 mg/mL after 24 hrs by agar disc diffusion method; conditions: read-out: DIZ; method in brief: as §1
Bacillus thuringiensis [12] = assay: Antimicrobial activity against Bacillus thuringiensis at 1 mg/mL after 24 hrs by agar disc diffusion method; conditions: read-out: DIZ; method in brief: as §1

SMILES | zone of inhibition at 1000 µg/mL (Bacillus subtilis [1]) | MIC (Botrytis fabae [2]) | MIC (Fusarium oxysporum [3]) | MIC (Pseudomonas aeruginosa [4]) | MBC (Escherichia coli [5]) | MIC (Escherichia coli [5]) | MBC (Bacillus subtilis [6]) | MIC (Bacillus subtilis [6]) | MIC (Bacillus thuringiensis [7]) | zone of inhibition at 1000 µg/mL (Botrytis fabae [8]) | zone of inhibition at 1000 µg/mL (Fusarium oxysporum [9]) | zone of inhibition at 1000 µg/mL (Pseudomonas aeruginosa [10]) | zone of inhibition at 1000 µg/mL (Escherichia coli [11]) | zone of inhibition at 1000 µg/mL (Bacillus thuringiensis [12])
N#CC1c2ccccc2C(=N)C(C#N)(C#N)C1c1ccc(Cl)cc1 (stereo unspecified) | 20 mm | 50 µg/mL (≈ 151 µM) | 50 µg/mL (≈ 151 µM) | 100 µg/mL (≈ 302 µM) | 200 µg/mL (≈ 605 µM) | 100 µg/mL (≈ 302 µM) | 200 µg/mL (≈ 605 µM) | 50 µg/mL (≈ 151 µM) | 50 µg/mL (≈ 151 µM) | 26 mm | 20 mm | 31 mm | 33 mm | 33 mm
N#Cc1ccccc1C(/N=N/c1ccc(Cl)cc1)C(N)=O (stereo unspecified) | 38 mm | 12.5 µg/mL (≈ 41.8 µM) | 25 µg/mL (≈ 83.7 µM) | 25 µg/mL (≈ 83.7 µM) | 100 µg/mL (≈ 335 µM) | 12.5 µg/mL (≈ 41.8 µM) | 50 µg/mL (≈ 167 µM) | 6.25 µg/mL (≈ 20.9 µM) | 12.5 µg/mL (≈ 41.8 µM) | 16 mm | 16 mm | 15 mm | 27 mm | 33 mm
N=c1[nH]c2nn(-c3ccc(Cl)cc3)nc2c2ccccc12 | 32 mm | 50 µg/mL (≈ 169 µM) | 25 µg/mL (≈ 84.5 µM) | 50 µg/mL (≈ 169 µM) | 200 µg/mL (≈ 676 µM) | 50 µg/mL (≈ 169 µM) | 200 µg/mL (≈ 676 µM) | 25 µg/mL (≈ 84.5 µM) | 25 µg/mL (≈ 84.5 µM) | 15 mm | 15 mm | 19 mm | 15 mm | 38 mm
CCOC(=O)c1c2[nH]c(=N)c3ccccc3c2nn1-c1ccc(Cl)cc1 | 33 mm | 50 µg/mL (≈ 136 µM) | 25 µg/mL (≈ 68.2 µM) | 25 µg/mL (≈ 68.2 µM) | 200 µg/mL (≈ 545 µM) | 50 µg/mL (≈ 136 µM) | 200 µg/mL (≈ 545 µM) | 25 µg/mL (≈ 68.2 µM) | 50 µg/mL (≈ 136 µM) | 27 mm | 16 mm | 33 mm | 25 mm | 38 mm
CCOC(=O)c1c2[nH]c(=N)c3ccccc3c2nn1-c1ccc(OC)cc1 | 40 mm | 50 µg/mL (≈ 138 µM) | 25 µg/mL (≈ 69 µM) | 50 µg/mL (≈ 138 µM) | 200 µg/mL (≈ 552 µM) | 50 µg/mL (≈ 138 µM) | 200 µg/mL (≈ 552 µM) | 50 µg/mL (≈ 138 µM) | 25 µg/mL (≈ 69 µM) | 19 mm | 38 mm | 20 mm | 30 mm | 37 mm
N#Cc1ccccc1C(C#N)/N=N/c1ccc(Cl)cc1 (stereo unspecified) | 42 mm | 6.25 µg/mL (≈ 22.3 µM) | 6.25 µg/mL (≈ 22.3 µM) | 12.5 µg/mL (≈ 44.5 µM) | 200 µg/mL (≈ 712 µM) | 6.25 µg/mL (≈ 22.3 µM) | 50 µg/mL (≈ 178 µM) | 3.12 µg/mL (≈ 11.1 µM) | 6.25 µg/mL (≈ 22.3 µM) | 39 mm | 38 mm | 35 mm | 37 mm | 38 mm
Cc1ccc(/N=N/C(C#N)c2ccccc2C#N)cc1 (stereo unspecified) | 35 mm | 25 µg/mL (≈ 96 µM) | 12.5 µg/mL (≈ 48 µM) | 25 µg/mL (≈ 96 µM) | 200 µg/mL (≈ 768 µM) | 25 µg/mL (≈ 96 µM) | 100 µg/mL (≈ 384 µM) | 12.5 µg/mL (≈ 48 µM) | 25 µg/mL (≈ 96 µM) | 35 mm | 33 mm | 16 mm | 30 mm | 33 mm
N#Cc1ccccc1C(/N=N/c1ccccc1)C(N)=O (stereo unspecified) | 37 mm | 25 µg/mL (≈ 94.6 µM) | 12.5 µg/mL (≈ 47.3 µM) | 25 µg/mL (≈ 94.6 µM) | 200 µg/mL (≈ 757 µM) | 25 µg/mL (≈ 94.6 µM) | 100 µg/mL (≈ 378 µM) | 12.5 µg/mL (≈ 47.3 µM) | 12.5 µg/mL (≈ 47.3 µM) | 15 mm | 27 mm | 31 mm | 15 mm | 37 mm
CCOC(=O)c1c2[nH]c(=N)c3ccccc3c2nn1-c1ccc(C)cc1 | 32 mm | 50 µg/mL (≈ 144 µM) | 50 µg/mL (≈ 144 µM) | 50 µg/mL (≈ 144 µM) | 200 µg/mL (≈ 577 µM) | 50 µg/mL (≈ 144 µM) | 200 µg/mL (≈ 577 µM) | 25 µg/mL (≈ 72.2 µM) | 50 µg/mL (≈ 144 µM) | 16 mm | 25 mm | 15 mm | 15 mm | 20 mm
